Assay outcomes: PubChem, several laboratories
CTSL1 counter: blocks F. hepatica cathepsin L1 in PFM18AAP counter-screen | 300,000 tested, 0.49% active | inhibition, % at 5.96 µM | recombinant F. hepatica cathepsin L1, Z-Leu-Arg-MCA fluorescence | AID 1906;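 active = inhibition above the mean of all tested compounds plus 3 SD, set per screening campaign, cut at about 17% in these data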
UBC9 SUMO inh: blocks human SUMOylation mediated by UBC9; P63279; HTRF SUMOylation assay, SAE1/SAE2 + UBC9, in vitro; inhibition, % at 35 µM; 290,000 tested, 0.36% active; AID 2006; in the data active = inhibition above about 50%, passing the limit was not always enough
Target sequence (P63279 whole entry, looked up): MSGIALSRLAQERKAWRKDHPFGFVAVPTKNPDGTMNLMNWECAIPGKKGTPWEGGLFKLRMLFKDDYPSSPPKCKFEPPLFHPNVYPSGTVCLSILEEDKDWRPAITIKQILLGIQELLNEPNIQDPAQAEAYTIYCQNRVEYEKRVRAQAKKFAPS
IMP-1 inh: inhibitors of Pseudomonas aeruginosa IMP-1 metallo-beta-lactamase. AID 1556. inhibition, % at 5.6 µM. purified IMP-1, nitrocefin hydrolysis, epi-absorbance fluorescence. 290,000 tested, 0.45% active;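 active = inhibition above the mean plus 3 SD of all compounds in the same screening run, cut at about 4.5% in these data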
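System: purified IMP-1; amount: IMP-1 0.2 nM before substrate addition; compound: single dose, 5.6 µM; times: 25 °C, 15 min preincubation, 25 min reaction; signal: Epi-absorbance via hydrolysed-nitrocefin quenching of white-plate fluorescence, 480/530 nm, EDTA stop; benchmarks: DMSO with and without IMP-1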
p-CIP stab down: lowers stability of the mouse p/CIP coactivator protein; Q05BA5; decrease of EGFP signal, % at 10 µM; AID 1984; 290,000 tested, 0.01% active; F442A p/CIP-EGFP cells, EGFP fluorescence, 16 h;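 active = EGFP signal decrease of at least 30% at 10 µM or well 3 SD below plate mean, unless failing retest; inactive = the rest, including hits failing retest or dose response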
T cell HTS: modulates CD8 T cell binding to vesicles; 2C CD8+ T cell-vesicle binding, flow cytometry; hits give low values; response (vesicle binding), % at 7 µM; 330,000 tested, 0.068% active;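 active = response, share of CD8 T cells binding vesicles, and their 90th percentile fluorescence all below set limits, cut at about 80% in these data, passing the limit was not always enough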;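 also: values below 100% mean blocked vesicle binding to the CD8+ T cells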
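Assay system – 2C mouse CD8+ T cells · Also added – QL9-loaded Drosophila micro-vesicles · Timing – Cell–vesicle co-incubation 1.5 h at 37 °C, staining 20 min on ice · Signal – flow cytometry of vesicle-bound cells · Measure – percent CD8+ FL2 mean versus row control · Controls – Peptide-free naked vesicles (low) and QL9 vesicles with 0.7% DMSO vehicle (high)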
VIM-2 inh: blocks Pseudomonas aeruginosa VIM-2 metallo-beta-lactamase | purified VIM-2, nitrocefin hydrolysis, epi-absorbance fluorescence | 290,000 tested, 0.89% active | inhibition, % at 5.6 µM;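 active = inhibition above the mean of all tested compounds plus 3 SD, cutoff set per screening run, cut at about 7.5% in these data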;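 also: red hydrolysis product quenches plate fluorescence so inhibitors raise well fluorescence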
Of the large screens only hits and unclear results are named; the others gave an inactive call. Hits are enriched below; roughly 1.9% of the tested compounds scored in any of these assays.

O=C(CSc1nnnn1-c1ccccc1)NCC1(N2CCCCC2)CCCCC1	none (no result: CTSL1 counter, UBC9 SUMO inh, IMP-1 inh, p-CIP stab down, VIM-2 inh)
COc1ccc(-c2cc(C(=O)Nc3cc(Br)ccc3O)no2)cc1	IMP-1 inh 52.4
COc1ccc(CN=Cc2c(O)[nH]c3ccccc23)cc1	CTSL1 counter 21.0
Cn1nc(-c2ccc(C(=O)NCCO)cc2)c2ccccc2c1=O	VIM-2 inh 10.0
CN(CCO)C(=O)c1ccc(-c2nn(C)c(=O)c3ccccc23)cc1	none
CC(C)(C)S(=O)(=O)c1ccc(S(=O)(=O)C(C)(C)C)s1	none
O=C(CN1C(=O)/C(=C/c2ccco2)SC1=S)Nc1ccc(O)c(C(=O)O)c1	UBC9 SUMO inh 50.8
O=C(CCCN1C(=O)/C(=C/c2ccco2)SC1=S)Nc1cccc(C(=O)O)c1	UBC9 SUMO inh 64.4
CCc1n[nH]c(=S)n1/N=C/c1cc(OC)cc([N+](=O)[O-])c1O	IMP-1 inh 4.6
O=C(NCCC1=CCCCC1)Nc1ccc2nsnc2c1	CTSL1 counter 24.4
CCc1nc(N=C(N)N)nc2ccccc12	none
Cc1noc(C)c1S(=O)(=O)N1CCCC(C(=O)NCc2ccccc2Cl)C1 (stereo not given)	none
CSCCC(NS(=O)(=O)c1ccc2c(c1)oc(=O)n2C)C(=O)NC1CCC(C)CC1 (stereo not given)	none
O=C(CCl)Nc1cc(S(=O)(=O)N2CCCCCC2)ccc1Cl	CTSL1 counter 79.6
O=C(c1ccco1)N1CCN(CCCCN2C(=O)c3ccccc3C2=O)CC1	none
O=C(c1cccc(C(F)(F)F)c1)C1CCCN(C(=O)/C=C/c2cnc[nH]2)C1 (stereo not given)	none (no result: CTSL1 counter)
O=C(O)c1cccc(-c2ccc(/C=c3/sc4nc5ccccc5n4c3=O)o2)c1	UBC9 SUMO inh 84.0
CCc1ccc(CNC(=O)c2cc3c(C)nc4ccccc4c3o2)cc1	none
C=CCN=C(NC#N)SCC(=O)NC(C)(C)C	IMP-1 inh 5.4
COc1cc(C(=O)NNC(=O)COc2cccc(F)c2)ccc1OCC(=O)N1CCOCC1	none (no result: CTSL1 counter, UBC9 SUMO inh, IMP-1 inh, p-CIP stab down, VIM-2 inh)
O=C(NC1CCCN(Cc2ccc(Cl)cc2)C1)c1c(F)ccc(F)c1F (stereo not given)	CTSL1 counter 64.1
CCCCNC(=O)c1cc2c(=O)n3cccc(C)c3nc2n(Cc2ccncc2)c1=N	none
CCN(CC)Cc1c(O)ccc2c(=O)c(Oc3ccccc3OC)coc12	UBC9 SUMO inh 52.2
COCCCNC(=O)c1cc2c(=O)n(C)c3ccccc3c2n1C	VIM-2 inh 7.8
CCCN(CCC)C(=O)CC(c1ccccc1)c1ccco1 (stereo not given)	CTSL1 counter 41.1
CCCNC(=O)Cn1c(=O)/c(=C\c2ccc(-c3cccc([N+](=O)[O-])c3)o2)s/c1=C\C(=O)C(C)(C)C	CTSL1 counter 18.1
CCOc1ccccc1NC(=O)CCS(=O)(=O)c1ccc(Br)cc1	IMP-1 inh 18.1
CCC(CO)Oc1cc(NC(=O)c2ccc(C)cc2)c2ncn(C(C)C)c2c1 (stereo not given)	none (no result: CTSL1 counter, UBC9 SUMO inh, IMP-1 inh, p-CIP stab down, VIM-2 inh)
Cc1[nH][nH]c(=O)c1C(c1ccc(-c2cccc(C(=O)O)c2)o1)c1c(C)[nH][nH]c1=O	UBC9 SUMO inh 88.5
Cc1nn2c(COc3ccc(NC(=O)c4ccccc4Cl)cc3)nnc2c2ccccc12	none
O=C1/C(=C/c2ccco2)CCc2ccccc21	none
Cn1nc(-c2ccc(C(=O)NCC3CCCO3)cc2)c2ccccc2c1=O (stereo not given)	none
Nc1cn(C2OC(CO)C(O)C2O)c(=O)[nH]c1=O (stereo not given)	IMP-1 inh 6.3 (no result: CTSL1 counter)
O=C(O)c1cc(=O)c2ccccc2[nH]1	none (no result: UBC9 SUMO inh, IMP-1 inh, p-CIP stab down, VIM-2 inh)
CC(=O)N1C(=O)c2cccc3cccc(c23)C(=O)N1C(C)=O	none
Cc1ccc(N(CC(=O)N/N=C/c2cc(C)n(-c3ccccc3C)c2C)S(C)(=O)=O)cc1	p-CIP stab down 22
Cc1c(O)ccc2c(CC(=O)N[C@@H](Cc3ccc(O)cc3)C(=O)O)cc(=O)oc12	UBC9 SUMO inh 53.1 (no result: CTSL1 counter)
CC(=O)OCCNc1cc(SCc2ccco2)c2nonc2c1[N+](=O)[O-]	none
CC(=O)N(C1=C(N2CCOCC2)C(=O)c2ccccc2C1=O)c1ccc(C(=O)O)cc1	none
CC(=O)c1cnc(N(C)C)s1	none
Cc1ncc(CO)c2c1Oc1nc(-c3ccccc3)nc(SCC(=O)N(C)c3ccccc3)c1C2	IMP-1 inh 7.9
Cc1cc(C)c(OCC(=O)Nc2nc3ccccc3[nH]2)c(C)c1	none
O=C(CCCN1C(=O)/C(=C\c2cccs2)SC1=S)Nc1cccc(C(=O)O)c1	none
CC1CCC2(CC1)NC(=O)N(NC(=O)c1cccs1)C2=O (stereo not given)	none (no result: CTSL1 counter, UBC9 SUMO inh, IMP-1 inh, p-CIP stab down, VIM-2 inh)
CCOC(=O)N1CCC(NC(=O)c2cc3c(=O)n(C)c4ccccc4c3n2C)CC1	none
CCCCC/C(=N\NC(=O)Nc1ccccc1)c1ccccc1	CTSL1 counter 25.4
OCCN(CCO)c1nc(N2CCCCC2)c2nc(N(CCO)CCO)nc(N3CCCCC3)c2n1	IMP-1 inh 12 (no result: CTSL1 counter)
C=CCc1c(C)c(C#N)c2nc3ccccc3n2c1NCCN(C)C	none
O=C(NNC(=O)c1sc2ccccc2c1Cl)Nc1ccc(Cl)cc1	UBC9 SUMO inh 52
Cc1oc(=O)c(NC(=O)c2ccccc2)cc1C(=O)c1ccccc1	CTSL1 counter 35
Cc1c(OCC(=O)NCC(O)c2ccccc2)ccc2c3c(c(=O)oc12)CCCC3 (stereo not given)	VIM-2 inh 9.3
Cn1c(C(=O)NC2CC2)cc2c(=O)n(C)c3ccccc3c21	VIM-2 inh 17.0
O=C(O)c1ccc2c(c1)C(=O)/C(=C\c1ccco1)C2=O	none
CCN(CC)CC(=O)Nc1cc(N(C)C)nc2ccccc12	none
COc1ccc(Nc2cc(C)nc3ncnn23)c(OC)c1	none
O=C(NC1CCCN(Cc2ccc(Cl)cc2)C1)c1c(F)cccc1F (stereo not given)	CTSL1 counter 28.1
Cc1csc(CN(C)C(=O)C2CCC(=O)N(Cc3ccc(Cl)cc3)C2)n1 (stereo not given)	none
COc1cc(/C=C/C(=O)NCCc2ccc(S(N)(=O)=O)cc2)ccc1OCC#N	none
O=S(=O)(c1ccc2nc(-c3ccco3)c(-c3ccco3)nc2c1)N1CCOCC1	UBC9 SUMO inh 84
